# In the library only some 2% were active in any assay of this set; here they are far more common.
# PAD4 inh: inhibitors of human PAD4; 330,000 tested, 0.41% active; recombinant PAD4, RCA probe fluorescence polarization; AID 485272; inhibition, % at 6.36 µM; Q9UM07;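 active = percent inhibition above a cutoff equal to the mean of all tested compounds plus 3 SD, cut at about 15% in these data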;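 note: 0% = PAD4 with RCA probe and DMSO and 100% = probe without PAD4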
# CTSL1 counter: counter-screen for PFM18AAP inhibitors: inhibitors of F. hepatica cathepsin L1; recombinant F. hepatica cathepsin L1, Z-Leu-Arg-MCA fluorescence; inhibition, % at 5.96 µM; 300,000 tested, 0.49% active; AID 1906;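 active = inhibition above the mean of all tested compounds plus 3 SD, set per screening campaign, cut at about 17% in these data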;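 note: 0% = plate median of test compound wells and 100% = 1 µM Z-Phe-Ala-diazomethylketone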
# PP5 primary: PP5 (human) phosphatase inhibition; inhibition, % at 6.7 µM; P53041; 320,000 tested, 0.18% active; AID 1987; purified PP5c, OMFP substrate fluorescence;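 active = inhibition above the campaign's mean inhibition across all tested compounds plus 3 SD, cut at about 9.5% in these data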;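 note: 0% = DMSO only and 100% = 100 µM cantharidin control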
# Apaf1 inhib: inhibitors of human Apaf-1 apoptosome | reconstituted apoptosome caspase-3 activity, DEVD-Rh110 fluorescence | inhibition, % at 20 µM | AID 489030 | O14727 | 330,000 tested, 0.71% active; active = inhibition of at least 40% at 20 µM;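 note: plate controls were DMSO wells for no effect and DEVD-CHO caspase inhibitor wells for full effect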
# Target sequence (O14727 whole entry, looked up): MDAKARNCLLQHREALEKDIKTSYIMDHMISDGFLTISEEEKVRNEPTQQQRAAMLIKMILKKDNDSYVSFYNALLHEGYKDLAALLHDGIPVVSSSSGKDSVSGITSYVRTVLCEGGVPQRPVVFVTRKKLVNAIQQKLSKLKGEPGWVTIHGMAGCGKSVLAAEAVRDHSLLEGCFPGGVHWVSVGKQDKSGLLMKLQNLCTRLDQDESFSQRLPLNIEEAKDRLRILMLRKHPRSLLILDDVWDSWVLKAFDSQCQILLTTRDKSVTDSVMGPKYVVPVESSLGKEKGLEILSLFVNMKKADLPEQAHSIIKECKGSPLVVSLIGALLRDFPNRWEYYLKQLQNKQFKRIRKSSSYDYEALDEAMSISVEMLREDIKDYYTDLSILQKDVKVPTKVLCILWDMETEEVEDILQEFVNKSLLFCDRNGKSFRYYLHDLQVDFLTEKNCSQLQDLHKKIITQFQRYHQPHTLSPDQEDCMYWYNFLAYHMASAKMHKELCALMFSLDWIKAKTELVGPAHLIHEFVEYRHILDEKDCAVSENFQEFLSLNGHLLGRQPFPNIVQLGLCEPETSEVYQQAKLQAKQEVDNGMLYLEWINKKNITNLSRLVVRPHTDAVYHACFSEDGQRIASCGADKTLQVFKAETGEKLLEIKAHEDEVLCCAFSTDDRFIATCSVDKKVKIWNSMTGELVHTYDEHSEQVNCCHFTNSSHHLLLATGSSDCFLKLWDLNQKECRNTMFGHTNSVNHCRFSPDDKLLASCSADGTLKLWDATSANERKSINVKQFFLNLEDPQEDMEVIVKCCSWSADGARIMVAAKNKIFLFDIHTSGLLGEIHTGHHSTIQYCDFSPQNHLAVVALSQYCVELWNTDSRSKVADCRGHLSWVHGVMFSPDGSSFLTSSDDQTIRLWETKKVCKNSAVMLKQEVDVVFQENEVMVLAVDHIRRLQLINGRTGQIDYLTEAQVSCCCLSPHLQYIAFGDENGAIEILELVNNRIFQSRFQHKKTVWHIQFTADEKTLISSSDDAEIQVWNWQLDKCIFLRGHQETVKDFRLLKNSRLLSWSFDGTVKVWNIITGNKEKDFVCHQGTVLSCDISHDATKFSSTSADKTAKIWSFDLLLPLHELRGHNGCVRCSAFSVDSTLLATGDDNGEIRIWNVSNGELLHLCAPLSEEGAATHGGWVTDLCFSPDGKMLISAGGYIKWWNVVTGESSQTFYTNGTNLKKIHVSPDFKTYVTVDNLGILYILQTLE
#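 Material: reconstituted apoptosome with Apaf-1, cytochrome c, caspase-9, procaspase-3, dATP / Buffer or medium: pH 7.5 Hepes buffer with CHAPS, BSA, DTT / Also added: cytochrome c with DEVD-Rh110 / Schedule: compound with Apaf-1, dATP, procaspase-3 30 min, then 50 min reaction, room temperature / Technique: rhodamine 110 fluorescence at Ex 480/Em 540 nm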
# UCH37 DUB inh: human UCH37 deubiquitinating enzyme inhibition. inhibition, % (concentration not given with the values). purified proteasome/UCH37, Ub-AMC cleavage fluorescence. 330,000 tested, 0.33% active;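 active = mean inhibition over replicate wells above about 20%, limit read from the data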;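 note: 0% = compound-free wells with enzyme and 100% = wells lacking proteasome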
#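 Assay system: Proteasome-bound UCH37. Buffer or medium: pH 7.4 Tris-HCl (50 mM) with ovalbumin, ATP-MgCl2, DTT. Incubation: 30 min preincubation with enzyme, 25 min cleavage at room temperature. Measured by: fluorescence, ex 355 nm, em 460 nm. Read-out basis: percent inhibition. Control set: wells without proteasome as full block, compound-free enzyme plus substrate as uninhibited.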
# GSTO1 inh: GSTO1 inhibition, counter-screen for RBBP9 inhibitors; recombinant GSTO1, activity-based probe fluorescence polarization; inhibition, % at 5.96 µM; 300,000 tested, 1.1% active; AID 1974;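 active = inhibition above the campaign mean inhibition plus 3 SD, cut at about 35% in these data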;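 note: 0% = GSTO1-1 with DMSO and 100% = wells lacking GSTO1-1 enzyme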
# Numbers without * were called inactive; i = inactive; . = no result shown; ! = not active in a repeat.
SMILES,PAD4 inh,CTSL1 counter,PP5 primary,Apaf1 inhib,UCH37 DUB inh,GSTO1 inh
Cc1ccc(C(=O)N(C)Cc2ccccc2)cc1S(=O)(=O)N1CCOCC1,1,-1,1,-2,-1,3
NC(=S)N/N=C/c1ccc(-c2cccc([N+](=O)[O-])c2)o1,-2,25*,0,16,.,5
N/C(CCS(=O)(=O)c1ccc(Cl)cc1)=N\OC(=O)c1ccc(Cl)cc1,1,17*,0,-22,3,1
CCOc1cc(C=NNc2cc(C)nc3ccc(C)cc23)ccc1O,.,.,.,.,-25,.
Cc1ccccc1C(=O)Nc1ccc(C(=O)NN=Cc2ccccn2)cc1,.,.,.,.,4,.
CN(C1=C(NC(=O)c2ccc(Cl)cc2)C(=O)c2ccccc2C1=O)c1ccccc1,-1,-1,4,34,1,43*
Nc1nc(NC(=O)c2ccc(F)cc2)ns1,9,-1,-2,-6,27*,13
Cc1ccc(N(CC(=O)NN=Cc2cccc(Br)c2)S(C)(=O)=O)cc1,.,.,.,.,4,.
CCOC(=O)C(C)(C)N(Cc1ccc(C)cc1)S(=O)(=O)c1ccc(Cl)c([N+](=O)[O-])c1,6,-4,2,11,5,62*
C/C(CC1CC(COCCC(C)C)OC1=O)=N\NC(N)=S (configuration not stated),6,21*,3,-1,.,2
CC(=NNc1ccc([N+](=O)[O-])cc1)c1ccc(C)cc1C,.,.,.,.,0,.
Cc1ccc(-c2nn(-c3ccccc3)cc2NC(=O)CCl)cc1,-1,82*,4,-6,7,69*
O=C(CSc1ccccn1)Nc1ccc2c(c1)C(=O)c1ccccc1C2=O,-1,9,2,.,8,21
CCCN1CCCc2cc(CN)ccc21,28*,15,4,84*,-17,64*
Cc1cc(SCC(=O)NN=Cc2ccc(O)c(O)c2)c(C)cc1Br,.,.,.,.,3,.
CC1(C)CC(=O)C(N=Nc2cc(C(F)(F)F)ccc2Cl)=C(O)C1,1,3,0,2,8,4
CC(=O)[C@@H]1[C@@H]2C(=O)N(C3CCCCC3)C(=O)[C@@H]2C2c3ccccc3C=CN21 (some centres not stated),-9,4,4,84*,.,22
Fc1ccc(C=NNC2=Nc3cccc4cccc2c34)cc1,.,.,.,.,3,.
CCN(CC)CCN(C(=O)c1ccc2c(c1)CCCC2)c1nc2cc(OC)c(OC)cc2s1,-1,12,17*,48*,-2,4
COc1ccccc1NC(=O)c1ccc(N)cc1,3,0,0,0,5,4
O=C1N=C(N2CCOCC2)S/C1=C/c1ccc(-c2ccccc2Cl)o1,-1,34*,-1,2,-6,-2
CC1CCCC(NC(=O)NC(=O)CCl)C1C (configuration not stated),-2,24*,1,-30,2,99*
Cc1nonc1NC(=O)CSc1nc2ccccc2[nH]1,-6,17*,0,-15,5,5
COC(=O)C1C(O)C(C)C(O)C(C)(O)/C=C\C=C(/C)C(=O)Nc2c(C)c(OC(C)=O)c3c(c2O)C(=O)C(C)=C2OCOC(=C23)/C(C)=C/C(C)(O)C(O)C(C)C1O (configuration not stated),-2,2,1,35,.,59*
Cc1ccsc1C=NNC(=O)Cc1ccc(Cl)cc1,.,.,.,.,5,.
SMILES,PAD4 inh,CTSL1 counter,PP5 primary,Apaf1 inhib,UCH37 DUB inh,GSTO1 inh
COc1ccc(C(=O)Nc2ccc(NC(=O)c3ccco3)cc2)cc1,-5,1,0,0,-7,-4
CC(=NNC(=O)CSc1nc2ccccc2n1C)c1ccco1,.,.,.,.,-1,.
COC(=O)C1=C(C)N(Cc2ccccc2)C(=NCc2cccc(Cl)c2)N[C@H]1c1cccc(F)c1,-6,.,.,67*,2,.
CC(NC(=O)Cn1nc(C(F)(F)F)c2c1CCC2)c1ccccc1 (configuration not stated),1,17*,2,9,-2,14
C[C@@H]1O[C@@H](OC2C(O)C(OCCc3ccc(O)c(O)c3)OC(CO)C2OC(=O)/C=C/c2ccc(O)c(O)c2)[C@H](O)[C@H](O)[C@H]1O (some centres not stated),0,2,-2,-3,.,54*
Nc1ccc(/C=C/c2ccc3ncccc3c2)cc1,6,-1,3,4,-69,6
O=C(NN=Cc1ccc([N+](=O)[O-])cc1)C(=O)N1CCCC1,.,.,.,.,12,.
CCCC(=O)N(Cc1cc(=O)[nH]c2ccccc12)c1ccc(OC)cc1,11,1,-4,8,6,-5
COc1ccc(/C=C2\SC(=S)N(CC3CCCO3)C2=O)cc1 (configuration not stated),-3,3,1,9,7,14
COc1cc2ccnc(Cc3cccc(OC)c3OC)c2cc1OC,-6,0,-2,2,3,2
Cn1c(SCC(=O)c2cc(Cl)c(Cl)s2)nnc1-c1ccco1,-4,-6,1,20,.,44*
COc1ccc2nc(N3CCC(O)CC3)c(C#N)cc2c1,-14,15,1,10,-97,36*
CN(C)c1cccc(C(=O)NN=Cc2ccccc2F)c1,.,.,.,.,4,.
COc1ccc(-c2csc(/C(C#N)=C\c3ccc(O)c([N+](=O)[O-])c3)n2)cc1OC,-1,1,4,18,21*,16
Cc1cc(Cl)n2c(nc3cc(F)c(F)cc32)c1C#N,.,.,.,.,-28,.
CN(C(=O)c1cc([N+](=O)[O-])ccc1N1CCCC1)C1CCCCC1,-6,22*,-1,6,7,-9
CC[C@]12c3[nH]c4ccc(OC)cc4c3CCN1C(=O)C(CC(=O)NCC13CC4CC(CC(C4)C1)C3)C[C@@H]2C(=O)N1CCN(C(=O)c2ccco2)CC1 (some centres not stated),0,.,.,36,-1,.
Cc1c(NC(=O)C(C)OC(=O)c2sc3ccccc3c2Cl)c(=O)n(-c2ccccc2)n1C (configuration not stated),2,-4,-2,8,4,-2
Cn1nc(C(F)(F)F)c(C=NOC(=O)c2ccccc2)c1Cl,.,.,.,.,-1,.
CCOC(=O)c1sc(S(C)(=O)=O)c2c1CCc1conc1-2,-4,42*,1,-12,-6,4
Cc1ccc(C(=O)N/N=C/C=C/c2ccccc2)o1,-1,7,-1,-2,.,9

# Bioassay records (PubChem)
